The record followed here is ChEMBL document CHEMBL3994600, “Anthenosides L-U, Steroidal Glycosides with Unusual Structural Features from the Starfish Anthenea aspera” (J Nat Prod, 2016).

The test system of series [1] is RAW264.7. Put plainly: Induction of ROS generation in mouse RAW264.7 cells at 10 uM after 24 hrs by 2,7-dichlorodihydrofluorescein diacetate staining based fluorescence assay. Type of series: cell-based. To be noted: raw264.7, 24 h.
The subject of the next series is Splenocyte. Put plainly: Cytotoxicity against Balb/c mouse splenocytes assessed as reduction in cell viability by MTT assay. Type of series: cell-based. The method, boiled down:
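BALB/C spleen homogenized in PBS pH 7.4, filtered through nylon voile, washed three times by centrifugation (450g, 5 min), resuspended in PBS at (2−5) × 10^6 cells/mL. Viability measured by standard MTT method; at least triplicate, mean ± SD.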

The next series has as its system Ehrlich. As to the kind of experiment: Cytotoxicity against mouse Ehrlich carcinoma cells assessed as reduction in cell viability by MTT assay. Type of series: cell-based. The method, boiled down: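 Ehrlich ascites carcinoma (tetraploid strain) grown in the peritoneal cavity of 18–20 g CD-1 mice. Cells harvested 7−10 days after inoculation, washed twice in PBS pH 7.4 (450g, 5 min), resuspended in serum-free RPMI-1640 at about (1−2) × 10^6 cells/mL. Standard MTT viability read-out; at least triplicate, mean ± SD.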

Series [2] concerns RAW264.7. Put plainly: Cytotoxicity against mouse RAW264.7 cells assessed as reduction in cell viability by MTT assay. Type of series: cell-based. The method, boiled down:
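Macrophages (ATCC) grown in DMEM with 10% FBS at 37 °C, humidified 5% CO2. Viability by standard MTT method; at least triplicate, mean ± SD.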

A further series relates to Erythrocyte. As to the kind of experiment: Hemolytic activity against CD-1 mouse erythrocytes after 1 hr by spectroscopic method. Type of series: ADME, cell-based. The method, boiled down: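 CD-1 mouse blood erythrocytes washed three times in PBS pH 7.4 (450g, 5 min), resuspended to OD700 1.5, kept on ice. Suspension mixed 9:1 with test solution at various concentrations, 37 °C for 1 h. Cells pelleted; supernatant hemoglobin read at 570 nm. Expressed as % hemolysis versus control; EC50 reported.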

Series [3] relates to RAW264.7. As to the kind of experiment: Immunomodulatory activity in mouse RAW264.7 cells assessed as inhibition of LPS-induced ROS level at 10 uM after 24 hrs by 2,7-dichlorodihydrofluorescein diacetate staining based fluorescence assay relative to control. As to conditions: RAW264.7, 24 h. Format: functional. The method, boiled down: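 Macrophages allowed to adhere 2 h at 37 °C, 5% CO2, then exposed to compounds at 10 μM for 24 h. In each experiment compounds were co-incubated with E. coli 055:B5 LPS (1.0 μg/mL). H2DCF-DA added (final 10 μM), 10 min at 37 °C. Fluorescence read at 485/518 nm; at least triplicate, mean ± SD, Student's t test (p < 0.05).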

Each structure is given as a SMILES string.

For `CO[C@@H]1[C@@H](O)[C@H](O[C@@H]2CC3=C4[C@@H](O)[C@@H](O)[C@H]5C[C@H](O)CC[C@]5(C)[C@H]4CC[C@]3(C)[C@H]2[C@H](C)/C=C/[C@@H](C)C(C)C)O[C@H]1[C@H](O)CO`, the Activity result in the series on RAW264.7 [1], in the series with Splenocyte, in the series with Ehrlich, with RAW264.7 [2] and in the series with Erythrocyte was “Non-Toxic” each time.
Take `C=C(CC[C@@H](C)[C@H]1[C@H](O[C@@H]2O[C@@H]([C@H](O)COC)[C@H](O)[C@H]2O)CC2=C3[C@@H](O[C@@H]4O[C@@H]([C@H](O)CO)[C@H](OC)[C@H]4O)[C@@H](O)[C@H]4C[C@H](O)CC[C@]4(C)[C@H]3CC[C@@]21C)C(C)C`: the Activity result in the series on RAW264.7 [1], with Splenocyte, in the series on Ehrlich, with RAW264.7 [2] and in the series on Erythrocyte was “Non-Toxic” in each case.
Consider `CO[C@@H]1[C@@H](O)[C@H](O[C@@H]2CC3=C4[C@@H](O)[C@@H](O)[C@H]5C[C@H](O)CC[C@]5(C)[C@H]4CC[C@]3(C)[C@H]2[C@H](C)/C=C/[C@@H](C)C(C)C)O[C@H](CO)[C@H]1O`, for which the Activity result with RAW264.7 [1], in the series on Splenocyte, in the series on Ehrlich, with RAW264.7 [2] and with Erythrocyte was “Non-Toxic” each time. Further, the inhibition at 10 µM in the series on RAW264.7 [3] was 24%.
Take `COC[C@@H](O)[C@@H]1O[C@@H](O[C@@H]2C3=C4C[C@@H](O[C@@H]5O[C@H](CO)[C@@H](O)[C@H](OC)[C@H]5O)[C@H]([C@H](C)CCCC(C)C)[C@@]4(C)CC[C@@H]3[C@@]3(C)CC[C@@H](O)C[C@@H]3[C@@H]2O)[C@H](O)[C@H]1O`: the Activity result in the series with RAW264.7 [1], in the series on Splenocyte, in the series with Ehrlich, in the series with RAW264.7 [2] and in the series with Erythrocyte was “Non-Toxic” each time.
In the case of `CO[C@@H]1[C@@H](O)[C@H](O[C@@H]2CC3=C4[C@@H](O)[C@@H](O)[C@H]5C[C@H](O)CC[C@]5(C)[C@H]4CC[C@]3(C)[C@H]2[C@H](C)/C=C/C(C)C)O[C@H](CO)[C@H]1O`, the Activity entry with RAW264.7 [1], in the series on Splenocyte, in the series with Ehrlich, in the series with RAW264.7 [2] and in the series on Erythrocyte was “Non-Toxic” in each case.
As to `COC[C@@H](O)[C@@H]1O[C@@H](O[C@@H]2C3=C4C[C@@H](O[C@@H]5O[C@H](CO)[C@@H](O)[C@H](OC)[C@H]5O)[C@H]([C@H](C)/C=C/CC(C)C)[C@@]4(C)CC[C@@H]3[C@@]3(C)CC[C@@H](O)C[C@@H]3[C@@H]2O)[C@H](O)[C@H]1O`, the Activity entry in the series on RAW264.7 [1], with Splenocyte, with Ehrlich, with RAW264.7 [2] and in the series on Erythrocyte was “Non-Toxic” throughout.
Turning to `COC[C@@H](O)[C@@H]1O[C@@H](O[C@@H]2CC3=C4[C@@H](O)[C@@H](O)[C@H]5C[C@H](O)CC[C@]5(C)[C@H]4CC[C@]3(C)[C@H]2[C@H](C)/C=C/[C@@H](C)C(C)C)[C@H](O)[C@H]1O`, the Activity result with RAW264.7 [1], in the series on Splenocyte, with Ehrlich, in the series with RAW264.7 [2] and with Erythrocyte was “Non-Toxic” in each case.
`COC[C@@H](O)[C@@H]1O[C@@H](O[C@@H]2C3=C4C[C@@H](O[C@@H]5O[C@@H]([C@H](O)COC)[C@H](O)[C@H]5O)[C@H]([C@H](C)/C=C/[C@@H](C)C(C)C)[C@@]4(C)CC[C@@H]3[C@@]3(C)CC[C@@H](O)C[C@@H]3[C@@H]2O)[C@H](O)[C@H]1O`: the Activity result in the series with RAW264.7 [1], in the series with Splenocyte, in the series on Ehrlich, with RAW264.7 [2] and with Erythrocyte was “Non-Toxic” throughout.
